{"source": "paper PMC2932756", "about": "(Chemico-biological interactions, 2010)", "key": {"[1]": {"system": "melanocytic SK-MEL-28 cells", "assay": "Intracellular GSH measurement, SK-MEL-28", "type": "cell-based, human", "conditions": "2 h", "in_short": "(§1)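 Cells from 90-95% confluent cultures seeded at 1 million cells/mL in MEM Alpha with 10% FBS in 24-well plates, 3 h at 37 °C, then given 1 mL medium with test compound (15-200 μM) for 1, 2 or 3 h. Detached with trypsin-EDTA, lysed with 3% sulphosalicylic acid, spun at 14,000 rpm and 4 °C for 10 min; supernatant diluted 10-fold. GSH by DTNB/NADPH (0.3 mM)/GSSG reductase recycling, A405 every 30 s over 4 min.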"}, "[2]": {"system": "amelanotic C32 melanoma cells", "assay": "Reactive oxygen species", "type": "cell-based, human", "conditions": "CAPE 15-300 μM", "in_short": "(§2)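 Cells seeded at 40,000/well in black 96-well plates, 24 h at 37 °C. Medium replaced with 2′,7′-dichlorofluorescein diacetate, then test compound added; fluorescence read from the moment of addition (ex 485, em 535 nm). In SK-MEL-28 only: dicoumarol 10 μM, 1-bromoheptane 75 μM, cyclosporin A 15 μM or trifluoperazine 15 μM included. Six replicates averaged.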"}, "SK-MEL-28 cells": {"system": "SK-MEL-28 cells", "assay": "MTT assay in tyrosinase shRNA transfected SK-MEL-28 cells", "type": "cell-based, human", "conditions": "CAPE 15 μM, 48 h", "in_short": "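SK-MEL-28 cells seeded at 160,000/well in 6-well plates; after 24 h transfected with tyrosinase shRNA clone (FuGENE6). 24 h later, untransfected, tyrosinase-shRNA and non-specific shRNA cells given test compound 15 μM for a further 48 h. Viability by MTT: 4 h with dye, DMSO solubilisation for 2 h at room temperature in the dark, A570. Three experiments averaged.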"}, "prostate (PC-3) cells": {"system": "prostate (PC-3) cells", "assay": "MTT cell viability assay, PC-3", "type": "cell-based, human", "conditions": "CAPE 15 μM, 48 h", "in_short": "(§3)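 24-well plates, 40,000 cells/well (SK-MEL-5 4,000/well) in 400 μL medium with 10% FBS, 24 h adhesion. Media: MEM Alpha for SK-MEL-5, MeWo and C32; DMEM for B16-F0 and B16-F10; McCoy's 5A for Saos-2; Leibovitz's L-15 for SW-620; RPMI for PC-3. Test compound 15 μM for 48 h; MTT 4 h, DMSO solubilisation for 2 h in the dark, A570. Viability relative to each line's untreated control.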"}, "SK-MEL-28 melanoma cells [3]": {"system": "SK-MEL-28 melanoma cells", "assay": "Apoptosis assay", "type": "cell-based, human", "conditions": "CAPE 15 μM, 48 h", "in_short": "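SK-MEL-28 cells seeded at 160,000/well in 6-well plates in MEM and left overnight to attach; some wells transfected with tyrosinase shRNA3 or non-specific shRNA for 24 h. Treated with test compound 15 μM (controls 1% DMSO) for 48 h. Cells detached with versene, washed in PBS, pelleted, stained with annexin V-FITC plus PI in binding buffer for 15 min. Flow cytometry on 10,000 events; annexin+ cells (PI− or PI+) counted apoptotic; triplicates.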"}, "SK-MEL-5 melanoma cells": {"system": "SK-MEL-5 melanoma cells", "assay": "MTT cell viability assay, SK-MEL-5", "type": "cell-based, human", "conditions": "CAPE 15 μM, 48 h", "in_short": "as §3"}, "amelanotic C32 cells": {"system": "amelanotic C32 cells", "assay": "MTT cell viability assay, C32", "type": "cell-based, human", "conditions": "CAPE 15 μM, 48 h", "in_short": "as §3"}, "tyrosinase [4]": {"system": "tyrosinase", "assay": "Rate of AA and NADH oxidation by tyrosinase/O2", "type": "biochemical, Mushroom"}, "[5]": {"system": "SV40 transformed keratinocytes", "conditions": "read-out: IC50, inhibition of proliferation; 48 h; cited from earlier work"}, "SK-MEL-28 melanoma cells [6]": {"system": "SK-MEL-28 melanoma cells", "assay": "MTT assay using biochemical modulators in SK-MEL-28 melanoma cells", "type": "cell-based, human", "conditions": "48 h", "in_short": "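SK-MEL-28 cells in MEM Alpha with 10% FBS, 40,000/well in 24-well plates, 24 h to adhere. DMSO-dissolved modulators (1-bromoheptane 75 μM, dicoumarol 10 μM, cyclosporin A 15 μM, trifluoperazine 15 μM) added 20 min before test compound. Viability by MTT 48 h after compound addition: 4 h with dye, DMSO solubilisation for 2 h in the dark, A570.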"}, "B16-F10 melanoma cells": {"system": "B16-F10 melanoma cells", "assay": "MTT cell viability assay, B16-F10", "type": "cell-based, murine", "conditions": "CAPE 15 μM, 48 h", "in_short": "as §3"}, "[7]": {"target": "T1, horseradish peroxidase (HRP) (Armoracia rusticana, UniProt P00433)", "T1 sequence (P00433 31-338 limits assumed)": "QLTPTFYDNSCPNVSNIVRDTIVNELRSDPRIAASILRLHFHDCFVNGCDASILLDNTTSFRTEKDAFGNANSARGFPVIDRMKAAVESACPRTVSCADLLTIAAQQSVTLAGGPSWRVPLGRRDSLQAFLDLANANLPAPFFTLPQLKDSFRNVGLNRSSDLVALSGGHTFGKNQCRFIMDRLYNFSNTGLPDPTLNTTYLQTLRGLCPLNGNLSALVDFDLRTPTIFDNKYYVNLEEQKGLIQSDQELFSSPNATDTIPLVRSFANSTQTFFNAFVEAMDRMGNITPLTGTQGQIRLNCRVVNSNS", "assay": "Rate of AA and NADH oxidation by HRP/H2O2", "type": "biochemical"}, "tyrosinase [8]": {"system": "tyrosinase", "assay": "Tyrosinase mediated GSH depletion assay", "type": "biochemical, Mushroom"}, "[9]": {"assay": "Partition coefficient, distribution coefficient and water solubility", "conditions": "pH 7.4"}, "[10]": {"system": "osteosarcoma (Saos-2) cells", "assay": "MTT cell viability assay, Saos-2", "type": "cell-based, human", "conditions": "CAPE 15 μM, 48 h", "in_short": "as §3"}, "oral cancer cells": {"system": "oral cancer cells", "conditions": "read-out: IC50, cytotoxicity; 48 h; cited from earlier work"}, "[11]": {"system": "amelanotic C32 melanoma cells", "assay": "Intracellular GSH measurement, C32", "type": "cell-based, human", "conditions": "2 h", "in_short": "as §1"}, "[12]": {"system": "melanocytic SK-MEL-28 melanoma cells", "assay": "Reactive oxygen species", "type": "cell-based, human", "in_short": "as §2"}, "[13]": {"system": "amelanotic SK-MEL-24 cells", "assay": "MTT cell viability assay, SK-MEL-24", "type": "cell-based, human", "conditions": "CAPE 15 μM, 48 h"}}}
{"smiles": "O=C(/C=C/c1ccc(O)c(O)c1)OCCc1ccccc1", "note": "[CAPE, Caffeic Acid Phenylethyl Ester]", "values": [{"measurement": "intracellular GSH depleted", "setting": "[1]; CAPE 15 μM", "result": "11±4", "unit": "%"}, {"measurement": "intracellular GSH depleted", "setting": "[1]; CAPE 50 μM", "result": "19±2", "unit": "%"}, {"measurement": "intracellular GSH depleted", "setting": "[1]; CAPE 100 μM", "result": "26±1", "unit": "%"}, {"measurement": "intracellular GSH depleted", "setting": "[1]; CAPE 200 μM", "result": "54±1", "unit": "%"}, {"measurement": "ROS formation", "setting": "[2]", "result": "no significant ROS was formed"}, {"measurement": "cell viability, tyrosinase shRNA transfected cells", "setting": "SK-MEL-28 cells", "result": "87±5", "unit": "%"}, {"measurement": "cell viability, untransfected cells", "setting": "SK-MEL-28 cells", "result": "43±6", "unit": "%"}, {"measurement": "cell viability", "setting": "prostate (PC-3) cells", "result": "88±3", "unit": "%"}, {"measurement": "apoptotic cell death", "setting": "SK-MEL-28 melanoma cells [3]", "result": "12.5±0.7", "unit": "%"}, {"measurement": "increase in apoptotic cell death in comparison to untreated control cells", "setting": "SK-MEL-28 melanoma cells [3]", "result": 2.5, "unit": "fold"}, {"measurement": "cell viability", "setting": "SK-MEL-5 melanoma cells", "result": "57±3", "unit": "%"}, {"measurement": "cell viability", "setting": "amelanotic C32 cells", "result": "86±4", "unit": "%"}, {"measurement": "Rate of NADH oxidation by tyrosinase/O2", "setting": "tyrosinase [4]; CAPE 100 μM, tyrosinase 5 U/mL, NADH 200 μM, pH 7.4", "result": "10 nM (AA and NADH depletion)/CAPE (μM)/tyrosinase (U/mL)/min"}, {"measurement": "Rate of NADH oxidation by tyrosinase/O2 in the presence of GSH", "setting": "tyrosinase [4]; with GSH 200 μM", "result": "0.08 nM GSH depletion/CAPE (μM)/tyrosinase (U/mL)/min"}, {"measurement": "IC50", "setting": "[5]", "result": 7, "unit": "µM"}, {"measurement": "increase of CAPE toxicity by 1-bromoheptane (BH)", "setting": "SK-MEL-28 melanoma cells [6]; CAPE 7.5 μM + BH 75 μM", "result": 26, "unit": "%"}, {"measurement": "enhancement of CAPE toxicity by dicoumarol", "setting": "SK-MEL-28 melanoma cells [6]; CAPE 7.5 μM + dicoumarol 10 μM", "result": 39, "unit": "%"}, {"measurement": "viability, CAPE incubated alone", "setting": "SK-MEL-28 melanoma cells [6]; CAPE 30 μM", "result": "23±2", "unit": "%"}, {"measurement": "cell viability", "setting": "B16-F10 melanoma cells", "result": "60±4", "unit": "%"}, {"measurement": "Rate of NADH oxidation by HRP/H2O2", "setting": "[7]; HRP 2 μM, H2O2 100 μM", "result": "867 μM (AA and NADH depletion)/CAPE (μM)/HRP (μM)/min"}, {"measurement": "Rate of AA oxidation by HRP/H2O2 in the presence of GSH", "setting": "[7]; with GSH", "result": "10 μM GSH depletion/CAPE (μM)/HRP (μM)/min"}, {"measurement": "Rate of NADH oxidation by HRP/H2O2 in the presence of GSH", "setting": "[7]; with GSH", "result": "5 μM GSH depletion/CAPE (μM)/HRP (μM)/min"}, {"measurement": "Tyrosinase GSH depletion (2 h)", "setting": "tyrosinase [8]; 100 μM phenolic agent, 200 μM GSH, tyrosinase/O2, 37 °C, 2 h", "result": "82±6", "unit": "%"}, {"measurement": "GSH depleted per mole of CAPE, tyrosinase/O2", "setting": "tyrosinase [8]; 2 h incubation", "result": "0.8 mole GSH per mole of CAPE"}, {"measurement": "ionized at physiological pH", "setting": "[9]", "result": "not significantly ionized"}, {"measurement": "lipid solubility relative to caffeic acid (antilog LogD)", "setting": "[9]", "result": "40,000 fold"}, {"measurement": "cell viability", "setting": "[10]", "result": "90±6", "unit": "%"}, {"measurement": "IC50", "setting": "oral cancer cells", "result": 75, "unit": "µM"}, {"measurement": "intracellular GSH depleted", "setting": "[11]; CAPE 15 μM", "result": "3±2", "unit": "%"}, {"measurement": "intracellular GSH depleted", "setting": "[11]; CAPE 50 μM", "result": "10±2", "unit": "%"}, {"measurement": "intracellular GSH depleted", "setting": "[11]; CAPE 100 μM", "result": "13±3", "unit": "%"}, {"measurement": "intracellular GSH depleted", "setting": "[11]; CAPE 200 μM", "result": "24±2", "unit": "%"}, {"measurement": "ROS formation, CAPE + BH", "setting": "[12]; BH 75 μM", "result": "11±2", "unit": "fold"}, {"measurement": "ROS formation, CAPE + TF", "setting": "[12]; CAPE 15 μM + TF 15 μM, 40 min", "result": "5±1", "unit": "fold"}, {"measurement": "ROS formation, CAPE alone", "setting": "[12]; CAPE 15 μM, 40 min", "result": "8±1", "unit": "fold"}, {"measurement": "ROS formation", "setting": "[12]; CAPE 15-300 μM, various time points", "result": "concentration- and time-dependent escalation in ROS formation"}, {"measurement": "ROS formation, CAPE + CS", "setting": "[12]; CS 15 μM", "result": "4±1", "unit": "fold"}, {"measurement": "ROS formation, CAPE + DC", "setting": "[12]; DC 10 μM", "result": "12±2", "unit": "fold"}, {"measurement": "cell viability", "setting": "[13]", "result": "81±7", "unit": "%"}]}
